To fix the notation:
B1: tRNA (parent)
chain: GUUCCGUUGGCGUAAUGGUAACGCGUCUCCCUCCUAAGGAGAAGACUGCGGGUUCGAGUCCCGUACGGAACG

Fewer inactive variants are shown than the library holds.

The variants in this series derive from B1. Put plainly: yeast fitness relative to wild type (ratio to wild type); higher = fitter; tRNA-Arg(CCU), competitive growth, 37 C, YPD. In a few lines: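 Amplicons of the tRNA-Arg(CCU) gene were sequenced, 100-nucleotide paired-end, from the start population and from each end population of a pooled yeast competition. The competition, in six parallel replicates, lasted 24 hours in YPD at 37°C. Fitness relative to wild type was calculated from changes in genotype frequencies. Genotypes had to have ≥ 100 starting reads, and estimates < 0.5 were set to 0.5.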
Consider GUGCCGUUGGCGUAAUGGUAACGCGUCUCCCUCCUAAGGAGCAGACUGCGGGUUCGAGUCCCGUACGGAACG, for which the yeast fitness was determined as 0.754. On to GUGCCGUUGGCGUAAUGGUAACGCGUCUCCCUCCUAAGGAGUAGACUGCGGGUUCGAGUCCCGUACGGAACG, for which the yeast fitness was determined as 0.758. GUGCCGUUGGCGUAGUGGUAACGCGUCUCCCUCCUAAGGAGAAGACUGCGGGUUCGAGUCCCGUACGGAACG: the yeast fitness turned out to be 0.846. Regarding GUGCCGUUGGCGUAUUGGUAACGCGUCUCCCUCCUAAGGAGAAGACUGCGGGUUCGAGUCCCGUACGGAACG, the yeast fitness amounted to 0.633. GUCCCGUUGGCGUAAUGGUAACGCGUCCCCCUUCUAAGGAGAAGUCUGCGGGUUCGAGUCCCGUACGGAACG: the yeast fitness worked out at 0.528. On to GUGCCGUUGGCGUAAUGGUAGCGCGUCUCCCUCCUAACGAGAAGACUGUGGGUUCGAGUCCCGUACGGCACG, for which the yeast fitness was not above 0.5.

Regarding GUGCCGUUGGCGUAGUGGUAACGGGUCUCCCUCCUAAGGAGAAGACUGCAGGUUCGAGUCCCGUACGGAACG, the yeast fitness stood at 0.539. Consider GUCCCGUUGGCGUAAUGGUAACGCGUCACCCUCCUAAGGAGAAGACUGCGGGUUCGAGUCCCGUACGGAACG, for which the yeast fitness was found to be 0.832. Take GUGCCGUUGGCGUAGUGGUAACACGUCUCCCUCCUAAGGAGAAGACUGCGGGUUCGAGUCCCGUACGGAACG: the yeast fitness was not above 0.5. The result for GUGCCGUUGGCGUGAUGGUAACGCGUCUCCCUCCUAAGCAGAAGACUGCGGGUUCGAGUCCCGUACGGAACG reads not above 0.5. In the case of GUCCCGUUGGCGUAAUGGUAACGCGGCUCCCUACUAAGGAGAAGACUGCGGGUUCGAGUCUCGUACGGAACG, the yeast fitness was not above 0.5.

Turning to GUGCCGUUGGCGUAAUGGUAACGCGUCUCCCUCCUCAGGAGAAGCCUGCGGGUUCGAAUCCCGUACGCAACG, the yeast fitness is not above 0.5.

On to GUGCCGUUGGCGUAGUGGUAUCGUGUCUCCCUCCUAAAGAGAAGACUGCGGGUUCGAGUCCCGUACGGAACG, for which the yeast fitness was 0.571. Take GUGCCGUUGGCGUAAUGGUAACGCGUCUCCCUCCUGAGGAGAAGACUGCGGGUUCGAGUCCCGUACGGAACG: the yeast fitness worked out at 0.977. With GUGCCGUUGGCGUAAUGGUAACGCGUCUCCCUCCUUAGGAGAAGACUGCGGGUUCGAGUCCCGUACGGAACG, the yeast fitness was 0.598. On to GUCCCGUUGGCGUAAUGGUAACGCGUCUCCCUCCUAAGGAGAAGACUGCGGGUUCGAGCCCCGUACGGCACG, for which the yeast fitness was found to be 1.02. The result for GUGCCGUUGGCGUAGUGGUAACGGGUCUCCCUCCUAAGGAGAAGACUGCAGGUUUGAGUCUCGUUCGGAACG reads not above 0.5; that for GUCCCGUUGGCGUAAUGGUAACGCGUCUCCCUCCUAAGGAGAAGACUGCGGGUACGAGUCCUGUACGGAACG, not above 0.5; that for GUGCCGUUGGCGUCAUGGUUACGCGUCUCCCUCCUAAGGAGAAGACUGCGGGUUCGAGUCCCGUACGGAACG, not above 0.5. The figure for GUCCCGUUGGCGUAAUGGUAACGCGUCUCCCUCCUAAGGAGAAGACUGCGGGUUCGAGGCCCGUACGGAACG is 0.71.

Regarding GUCCCGUUGGCGUAAUGGUAACGCGUCUCCCUCCUAAGGAGAAGACUGCGGGUUCGAGACCCGUACGGAACG, the yeast fitness came to 0.846. The result for GUCCCGUUGGCGUAAUGGUAACGCGCCUCCCUCCUAAGGAGAACACUGCGGGUACGAGUCCCGUACGGCACG reads not above 0.5; that for GUGCCGUUGGCGUAAUGGUCGCGCGUCUCCCUCCUAAGGAGAAGACUGCGGGUUCGAGUCCCGUACGGAACG, 0.798; that for GUGCCGUUGGCGUAAUGGUACCGCGUCUCCCUCCUAAGGAGAAGAUUGCGGGUUCGAGUCCCGUACGGAACG, 0.505. With GUCCCGUUGGCGUAAUGGUAACGCGUCUCCCCCCUAAGGAGUAGACUGCGGGUUCGAGUCCCGUACGGAACG, the yeast fitness was 0.686.

As to GUCCCGUUGGCGUAAUGGUAACGCGUCUCCCCCCUAAGGAGAAGACUGCGGGUUCGACUCCCGUACGGAACG, the yeast fitness was determined as 1.04. Turning to GUGCCGUUGGCGUAAUGGUGACGCGUCUCCCUCCUAAGGAGAAGGCUGCGGGUUCGAGUCCCGUACGGAACG, the yeast fitness was found to be 0.75. With GUGCCGUUGGCGUAGUGGUAACGGGUCUCCCUCCUAAGGAGAAAACUGCAGGUUUGAGUCCCGUACGGAACG, the yeast fitness is not above 0.5. Consider GUGCCGUUGGCGUACUGGUAACGCGUCUCGCUGCUACGGAGAAGACUGCGGGUUCGAGUCCCGUACGGAACG, for which the yeast fitness was 0.795.

In the case of GUGCCGUUGGCGUAUUGGUAACGCGUCUCCCUCCCAAGGAGAAGACUGCGGGUUCGAGUCCCGUACGGAACG, the yeast fitness was not above 0.5.

Turning to GUCCCGUUGGCGUAAUGGUAACGCGUCACCCUCUUAAGGACAAGACUGCGAGAUCGAGCCCCGUACGGAUCG, the yeast fitness is not above 0.5.

Regarding GUCCCGUUGGCGUAAUGGUAACGCGGCUCCCUCCUAAGGAGAAGACUGCGGGUUCGAGUCCCAUACGGAACG, the yeast fitness is not above 0.5. On to GUCCCGUUGGCGUAAUGGUAACGCGUCACCCUCCUAAGGAGAAGACUGCGGGUUGGAGUCCCGUACGGAACG, for which the yeast fitness was not above 0.5. With GUCCCGUUGGCGUAAUGGUAACGCGUCUCCCUCCUAAGGAGAAGACUGCGGGCUCGAGUCCCGUACGGAACG, the yeast fitness came out at 0.78. GUGCCGUUGGCGUAAUGGUAGCGCGUCUCCCUCCUAAGGAGAAGACUGCGGGUUCGAGUCCUGUACGGAACG: the yeast fitness was 0.538. The result for GUGCCGUUGGCGUAAUGGUAACGCGUCUCCCUCCUAUGGAGAAGACUGCGGGUUCGAGUCCCGUACGGAACG reads 0.683. Take GUCCCGUUGGCGUAAUGGUAACGCGUCUCCCGCCUAGGGAGAAGACUGCGGGUUCGAGUCCCGUACGGAACG: the yeast fitness was not above 0.5. GUGCCGUUGGCGUAAUGGUAACGCGUCUCCCUCCUACGGAGUGGACUGCGGGUUCGACUCCUGUACGGAACG: the yeast fitness was not above 0.5.

For the origin of these results see the RNAGym collection of RNA variant scans (doi:10.1126/science.aae0568).
